Columns and labels:
[1] = system: Canis familiaris; assay: Antihypertensive activity in anesthetized normotensive mongrel dog assessed as maximum decrease in blood pressure at 0.4 mg/kg, iv administered at 30 mins intervals; type: functional, Canis lupus familiaris
Outline: (§1)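 Anesthetized normotensive mongrel dogs each received escalating iv doses of 0.1, 0.4 and 1.0 mg/kg at 30-min intervals. After each interval, the maximum fall in blood pressure (mm) was read against control. Doses refer to the amine salts and are uncorrected; one agent was given as free base. At least two dogs were used per compound, and ranges are reported.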

[2] = system: Canis familiaris; assay: Antihypertensive activity in anesthetized normotensive mongrel dog assessed as maximum decrease in blood pressure at 1 mg/kg, iv administered at 30 mins intervals; type: functional, Canis lupus familiaris; outline: as §1
[3] = system: Canis familiaris; assay: Antihypertensive activity in anesthetized normotensive mongrel dog assessed as maximum decrease in blood pressure at 0.1 mg/kg, iv administered at 30 mins intervals; type: functional, Canis lupus familiaris; outline: as §1
[4] = Drug metabolism in rat assessed as parent compound level in bile; type: ADME; settings: read-out: Drug excretion
[5] = Drug metabolism in rat assessed as parent compound level in urine; type: ADME; settings: read-out: Drug excretion
[6] = Drug metabolism in dog assessed as parent compound level in bile; type: ADME, Canis lupus familiaris; settings: read-out: Drug excretion
[7] = Drug metabolism in dog assessed as parent compound level in urine; type: ADME, Canis lupus familiaris; settings: read-out: Drug excretion

`COc1cc2nc(N)nc(N)c2cc1OC` gave an Activity [1] of 3 mmHg, an Activity [2] of 23 mmHg and an Activity [3] of 0 mmHg.

With `COc1cc2nc(N3CCN(C(=O)c4ccco4)CC3)nc(N)c2cc1OC.Cl` [PRAZOSIN HYDROCHLORIDE] the dose excreted [4] was 6%, the dose excreted [5] was 6% and the dose excreted [6] was 6%. It also gave an Activity [1] of 45 mmHg, a dose excreted [7] of 6% and an Activity [2] of 55 mmHg. The Activity [3] was 20 mmHg.

With `COc1cc2c(N)nc(N3CCN(C(=O)c4ccco4)CC3)nc2cc1O.O=S(=O)(O)O` the Activity [1] was 12 mmHg and the Activity [2] was 18 mmHg.

For `COc1cc2nc(N3CCN(C(=O)c4ccco4)CC3)nc(N)c2cc1O.O=S(=O)(O)O`, the Activity [1] was 10 mmHg and the Activity [2] was 15 mmHg.

— ChEMBL document CHEMBL3244231, “Synthesis and identification of the major metabolites of prazosin formed in dog and rat” (J Med Chem, 1977)
